Calls of active or inactive are those of the source. No cut-off for these calls is given here.
Experiments:
HT-29 [1] = assay: Induction of morphological changes in human HT-29 cells assessed as reduction in cell number after 96 hrs; assay type: functional, cell-based
HT-29 [2] = assay: Antimigratory activity in human HT-29 cells at 1.25 to 2.5 uM after 24 hrs by transwell assay; assay type: functional, cell-based
MDA-MB-231 [3] = assay: Cytotoxicity against human MDA-MB-231 cells after 96 hrs under normoxic condition by MTT assay; assay type: functional, cell-based; details: Homo sapiens, MDA-MB-231, 96 h; read-out: IC50
Procedure, shortened: (§1)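 MTT viability assay in HT-29 (high CA IX) and MDA-MB-231 (normal CA IX) cells under normoxic and hypoxic conditions; IC50 values reported.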

HT-29 [4] = assay: Cell cycle arrest in human HT-29 cells assessed as accumulation at sub-G1 phase at 10 uM up to 48 hrs by RNase/propidium iodide staining-based flow cytometric analysis; assay type: functional
Procedure, shortened: (§2)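 HT-29 cells exposed to 10 µM for different times (up to 72 h); sub-G1 fraction measured by flow cytometry.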

HT-29 [5] = assay: Induction of morphological changes in human HT-29 cells assessed as reduction in cell volume after 96 hrs; assay type: functional, cell-based
HT-29 [6] = assay: Cell cycle arrest in human HT-29 cells assessed as accumulation at sub-G1 phase at 10 uM after 48 to 72 hrs by RNase/propidium iodide staining-based flow cytometric analysis; assay type: functional; procedure, shortened: as §2
HT-29 [7] = assay: Induction of mitochondrial membrane potential loss in human HT-29 cells at 20 uM measured measured until 24 hrs by Rh123 dye-based flow cytometric analysis; assay type: functional, cell-based
Procedure, shortened: (§3)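 HT-29 cells exposed to 20 µM for different times, stained with Rh123 for 40 min, trypsinised (0.25%), washed three times in PBS; mitochondrial membrane potential read by flow cytometry.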

HT-29 [8] = assay: Induction of apoptosis in human HT-29 cells assessed as early apoptotic cells at 10 uM after 48 hrs by Annexin V-FITC/propidium iodide staining-based flow cytometric analysis (reference value: 0.07%); assay type: functional
[9] = molecular target: Carbonic anhydrase 9 (Homo sapiens) (UniProt Q16790); assay: Inhibition of carbonic anhydrase 9 in human HT-29 cells assessed as induction of cellular pH decrease at 10 uM after 3 to 12 hrs by BCECF-AM staining-based flow cytometric analysis; assay type: cell-based
Procedure, shortened: (§4)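 Intracellular pH in HT-29 cells exposed to 10 µM for 0, 3, 12 and 24 h: stained 40 min with BCECF-AM, trypsinised (0.25%), PBS-washed, fluorescence read by flow cytometry.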

HT-29 [10] = assay: Cytotoxicity against human HT-29 cells after 96 hrs under hypoxic condition by MTT assay; assay type: functional, cell-based; details: Homo sapiens, HT-29, 96 h; read-out: IC50; procedure, shortened: as §1
HT-29 [11] = assay: Induction of mitochondrial membrane potential loss in human HT-29 cells at 20 uM measured after 3 hrs by Rh123 dye-based flow cytometric analysis; assay type: functional, cell-based; procedure, shortened: as §3
HT-29 [12] = assay: Cytotoxicity against human HT-29 cells after 96 hrs under normoxic condition by MTT assay; assay type: functional, cell-based; details: Homo sapiens, HT-29, 96 h; read-out: IC50; procedure, shortened: as §1
HT-29 [13] = assay: Cell cycle arrest in human HT-29 cells assessed as accumulation at sub-G1 phase at 10 uM by RNase/propidium iodide staining-based flow cytometric analysis; assay type: functional; details: TDE = time-dependent effect; procedure, shortened: as §2
HT-29 [14] = assay: Growth inhibition of human HT-29 cells pretreated with 5 to 40 uM liproxstatin-1 for 1 hr followed by 10 uM compound addition and measured after 48 hrs by MTT assay
HT-29 [15] = assay: Induction of apoptosis in human HT-29 cells assessed as early apoptotic cells at 2.5 uM after 48 hrs by Annexin V-FITC/propidium iodide staining-based flow cytometric analysis (reference value: 0.07%); assay type: functional
HT-29 [16] = assay: Antimigratory activity in human HT-29 cells after 72 hrs by wound healing assay; assay type: functional, cell-based
Procedure, shortened: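 HT-29 cells plated 48 h before scratching; treated with 0, 0.31, 0.63, 1.25, 2.5 and 5 µM under normoxia; wound imaged by inverted microscope at 0 h and 72 h.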

HT-29 [17] = assay: Induction of ferroptosis in human HT-29 cells at 10 uM after 72 hrs by MTT assay; assay type: functional, cell-based
[18] = molecular target: Carbonic anhydrase 9 (Homo sapiens) (UniProt Q16790); assay: Inhibition of carbonic anhydrase 9 in human HT-29 cells assessed as induction of cellular pH decrease at 10 uM after 24 hrs by BCECF-AM staining-based flow cytometric analysis; assay type: cell-based; procedure, shortened: as §4
HT-29 [19] = assay: Cell cycle arrest in human HT-29 cells assessed as accumulation at G0/G1 phase at 10 uM after 48 hrs by RNase/propidium iodide staining-based flow cytometric analysis (reference value: 70.48%); assay type: functional
HT-29 [20] = assay: Growth inhibition of human HT-29 cells pretreated with 10 uM liproxstatin-1 for 1 hr followed by 10 uM compound addition and measured after 72 hrs by MTT assay; assay type: functional, cell-based
HT-29 [21] = assay: Induction of apoptosis in human HT-29 cells assessed as early apoptotic cells at 5 uM after 48 hrs by Annexin V-FITC/propidium iodide staining-based flow cytometric analysis (reference value: 0.07%); assay type: functional
HT-29 [22] = assay: Cell cycle arrest in human HT-29 cells assessed as accumulation at G0/G1 phase at 2.5 uM after 48 hrs by RNase/propidium iodide staining-based flow cytometric analysis (reference value: 70.48%); assay type: functional
MDA-MB-231 [23] = assay: Cytotoxicity against human MDA-MB-231 cells after 96 hrs under hypoxic condition by MTT assay; assay type: functional, cell-based; details: Homo sapiens, MDA-MB-231, 96 h; read-out: IC50; procedure, shortened: as §1
HT-29 [24] = assay: Cell cycle arrest in human HT-29 cells assessed as accumulation at G0/G1 phase at 20 uM after 48 hrs by RNase/propidium iodide staining-based flow cytometric analysis (reference value: 70.48%); assay type: functional
HT-29 [25] = assay: Cell cycle arrest in human HT-29 cells assessed as accumulation at G0/G1 phase at 5 uM after 48 hrs by RNase/propidium iodide staining-based flow cytometric analysis (reference value: 70.48%); assay type: functional

In the case of `Cc1c(Cl)c(=O)oc2cc(OCCn3cc(CO[C@H]4O[C@@H]5O[C@@]6(C)CC[C@H]7[C@H](C)CC[C@@H]([C@H]4C)[C@@]57OO6)nn3)ccc12`, the Activity (HT-29 [1]) is reported as “Dose-dependent effect”, the Activity (HT-29 [2]) is reported as “Active” and the IC50 (MDA-MB-231 [3]) is reported as 18.4 µM. The Activity (HT-29 [4]) was “inactive”, the Activity (HT-29 [5]) was “Dose-dependent effect” and the Activity (HT-29 [6]) was “<=60%”. For the same compound, the Activity (HT-29 [7]) was “inactive”, the Activity (HT-29 [8]) was 14.9% and the inhibition [9] was “Active”. For the same compound, the IC50 (HT-29 [10]) was 0.17 µM, the Activity (HT-29 [11]) was “Active” and the IC50 (HT-29 [12]) was 1.88 µM. The Activity (HT-29 [13]) was “Tde”, the “growth inhibition (GI)” value (HT-29 [14]) was “inactive” and the Activity (HT-29 [15]) was 1.7%. The Activity (HT-29 [16]) was “Dose-dependent effect”, the Activity (HT-29 [17]) was “Active” and the inhibition [18] was “Active”. For the same compound, the Activity (HT-29 [19]) was 75.45%, the “growth inhibition (GI)” value (HT-29 [20]) was “inactive” and the Activity (HT-29 [21]) was 4.8%. The Activity (HT-29 [22]) was 72.28%, the IC50 (MDA-MB-231 [23]) was 7.51 µM and the Activity (HT-29 [24]) was 82.22%. For the same compound, the Activity (HT-29 [25]) was 76.53%.

Reference: ChEMBL document CHEMBL4152206, “Design, synthesis, cytotoxicity and mechanism of novel dihydroartemisinin-coumarin hybrids as potential anti-cancer agents” (Eur J Med Chem, 2018)
